Measurements published in ChEMBL document CHEMBL1152490, “SAR study of clubbed [1,2,4]-triazolyl with fluorobenzimidazoles as antimicrobial and antituberculosis agents” (Eur J Med Chem, 2009).
Values after ≈ are worked out from the molar mass of the structure shown.

Assays:
[1] = test system: Mycobacterium tuberculosis; test: Antitubercular activity against Mycobacterium tuberculosis H37Rv by microplate alamar blue assay; type: functional
Method in brief: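 Compounds active in the primary screen were retested at lower concentrations against M. tuberculosis H37Rv by microplate Alamar Blue assay. MIC taken as the lowest concentration giving a 95% fall in fluorescence relative to controls. Rifampin was the reference compound.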

[2] = test system: Salmonella enterica subsp. enterica; test: Antimicrobial activity against Salmonella typhosa after 24 hrs by agar well diffusion assay; type: functional, Salmonella enterica subsp. enterica serovar Typhi
Method in brief: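 Agar well diffusion, modified; wells punched with a 10 mm sterile borer. Test compounds applied on impregnated sterile disks at concentrations of 0.5% to 1.0%, with gentamycin as reference standard. Plates incubated at 24–28 °C for 24 h, then bacterial inhibition scored.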

[3] = Cytotoxicity against african green monkey Vero C1008 cells at 6.25 to 50 µg/ml by neutral red uptake assay; type: cell-based; conditions: chlorocebus sabaeus
Staphylococcus aureus = test: Antimicrobial activity against Staphylococcus aureus after 24 hrs by agar well diffusion assay; type: functional
Method in brief: (§1)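 Agar well diffusion with modifications, gentamycin as reference standard. Wells 10 mm in diameter punched in agar plates with a sterile steel borer. Strains were kept on agar medium. Compounds were dissolved and applied at 0.5% to 1.0%. Incubation at 24–28 °C for 24 h, then bacterial inhibition was scored.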

Escherichia coli = test: Antimicrobial activity against Escherichia coli after 24 hrs by agar well diffusion assay; type: functional; method in brief: as §1
Pseudomonas aeruginosa = test: Antimicrobial activity against Pseudomonas aeruginosa after 24 hrs by agar well diffusion assay; type: functional; method in brief: as §1
[4] = test system: Mycobacterium tuberculosis; test: Antitubercular activity against Mycobacterium tuberculosis H37Rv at 6.25 […] by microplate alamar blue assay; type: functional
Method in brief: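 M. tuberculosis H37Rv (ATCC 27294) in BACTEC 12B medium, primary screen by broth microdilution microplate Alamar Blue assay at a single concentration of […]. Fluorescent compounds were tested instead in the BACTEC 460 radiometric system.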

Molecule | MIC [1] [µg/mL] | inhibition zone (IZ) [2] [mm] | Activity [3] | inhibition zone (IZ) (Staphylococcus aureus) [mm] | inhibition zone (IZ) (Escherichia coli) [mm] | inhibition zone (IZ) (Pseudomonas aeruginosa) [mm] | growth inhibition (GI) [4] [%] | inhibition zone (IZ) ([2]; Salmonella enterica subsp. enterica serovar Typhi) [mm]
Cc1ccccc1Cn1c(-c2ccc(-n3cncn3)cc2)nc2c(F)cc(F)cc21 | < 6.25 | 14 | Non-toxic | 19 | 18 | 21 | – | –
CCCn1c(-c2ccc(-n3cncn3)cc2)nc2c(F)cc(F)cc21 | < 6.25 | 19 | Non-toxic | 21 | 18 | 23 | – | –
C=CCn1c(-c2ccc(-n3cncn3)cc2)nc2c(F)cc(F)cc21 | < 6.25 | 23 | Non-toxic | 20 | 23 | 22 | – | –
Fc1ccc(Cn2c(-c3ccc(-n4cncn4)cc3)nc3c(F)cc(F)cc32)cc1 | 3.13 (≈ 7.72 µM) | 21 | Non-toxic | 25 | 19 | 23 | 96 | –
Cc1cccc(Cn2c(-c3ccc(-n4cncn4)cc3)nc3c(F)cc(F)cc32)c1 | < 6.25 | 16 | Non-toxic | 21 | 18 | 18 | – | –
COc1cccc(Cn2c(-c3ccc(-n4cncn4)cc3)nc3c(F)cc(F)cc32)c1 | 3.13 (≈ 7.5 µM) | 21 | Non-toxic | 24 | 22 | 22 | 96 | –
C#CCn1c(-c2ccc(-n3cncn3)cc2)nc2c(F)cc(F)cc21 | 3.13 (≈ 9.33 µM) | 24 | Non-toxic | 25 | 21 | 23 | 96 | –
Cn1c(-c2ccc(-n3cncn3)cc2)nc2c(F)cc(F)cc21 | < 6.25 | 19 | Non-toxic | 28 | 21 | 26 | – | –
Fc1cccc(Cn2c(-c3ccc(-n4cncn4)cc3)nc3c(F)cc(F)cc32)c1 | 0.36 (≈ 0.888 µM) | 24 | Non-toxic | 29 | 22 | 26 | 96 | –
CCn1c(-c2ccc(-n3cncn3)cc2)nc2c(F)cc(F)cc21 | < 6.25 | 14 | Non-toxic | 23 | 16 | 18 | – | –
Cc1ccc(S(=O)(=O)n2c(-c3ccc(-n4cncn4)cc3)nc3c(F)cc(F)cc32)cc1 | < 6.25 | 16 | Non-toxic | 14 | 16 | 12 | – | –
Fc1cc(F)c2nc(-c3ccc(-n4cncn4)cc3)n(Cc3cccc(Cl)c3)c2c1 | 0.58 (≈ 1.37 µM) | 18 | Non-toxic | 26 | 19 | 22 | 96 | –
Fc1cc(F)c2nc(-c3ccc(-n4cncn4)cc3)n(Cc3ccccc3)c2c1 | < 6.25 | 13 | Non-toxic | 19 | 15 | 20 | – | –
N#CCn1c(-c2ccc(-n3cncn3)cc2)nc2c(F)cc(F)cc21 | 1.56 (≈ 4.64 µM) | 20 | Non-toxic | 27 | 24 | 26 | 96 | –
CO[C@H]1/C=C/O[C@@]2(C)Oc3c(C)c(O)c4c(O)c(c(/C=N/N5CCN(C)CC5)c(O)c4c3C2=O)NC(=O)/C(C)=C\C=C\[C@H](C)[C@H](O)[C@@H](C)[C@@H](O)[C@@H](C)[C@H](OC(C)=O)[C@@H]1C [RIFAMPIN] | 0.015 (≈ 0.0182 µM) | – | – | – | – | – | 96 | –
Fc1cc(F)c2nc(-c3ccc(-n4cncn4)cc3)n(Cc3cccc(C(F)(F)F)c3)c2c1 | < 6.25 | 18 | Non-toxic | 22 | 20 | 21 | – | –
GENTAMICIN | – | – | – | – | 31 | – | – | 30
